Test results from ChEMBL document CHEMBL4325920, “Discovery of Clinical Candidate BMS-823778 as an Inhibitor of Human 11β-Hydroxysteroid Dehydrogenase Type 1 (11β-HSD-1)” (ACS Med Chem Lett, 2018).
Values belong to the compound of their own block, whether it stands above or below them.

Assays:
[1] = Ratio of drug level in adipose tissue to plasma in diet induced obese mouse administered via oral gavage; assay type: ADME; settings: adipose tissue and plasma
[2] = Genotoxicity in Escherichia coli by SOS chromotest; assay type: toxicity
Mus musculus [3] = assay: Selectivity ratio of ED50 for inhibition of 11beta-HSD1 in po dosed diet induced obese mouse to ED50 for ex vivo inhibition of 11beta-HSD1 in diet induced obese mouse adipose tissue administered via oral gavage; assay type: functional
[4] = Volume of distribution at steady state in cynomolgus monkey at 1 mg/kg, iv by LC-MS/MS analysis; assay type: ADME, organism-based, Macaca fascicularis; settings: in vivo, read-out: Vdss
[5] = Inhibition of recombinant cynomolgus monkey 11beta-HSD1 expressed in HEK293 cell microsomes using [3H]cortisone as substrate after 4 hrs by homogeneous immuno-radiometric scintillation proximity assay; design: species or system Macaca fascicularis
Mus musculus [6] = assay: In-vivo inhibition of 11beta-HSD1 in po dosed diet induced obese mouse assessed as reduction in conversion of dehydrocorticosterone to corticosterone pretreated for 30 to 60 mins followed by dehydrocorticosterone addition and measured after 30 to 120 mins by enzyme immunosorbent assay; assay type: functional
Cytochrome P450 2D6 = Cytochrome P450 2D6 (Homo sapiens, UniProt P10635); assay: Inhibition of human CYP2D6; assay type: ADME
[7] = target: 11-beta-hydroxysteroid dehydrogenase 1 (Mus musculus, UniProt P50172); assay: Inhibition of recombinant mouse 11beta-HSD1 expressed in HEK293 cell microsomes using [3H]cortisone as substrate after 4 hrs by homogeneous immuno-radiometric scintillation proximity assay
[8] = Toxicity in mouse up to 100 mg/kg, po administered as single dose; assay type: organism-based; settings: in vivo
[9] = target: 11-beta-hydroxysteroid dehydrogenase 1 (Homo sapiens, UniProt P28845); assay: Inhibition of recombinant human 11beta-HSD1 expressed in HEK293 cell microsomes using [3H]cortisone as substrate after 4 hrs by homogeneous immuno-radiometric scintillation proximity assay; assay type: cell-based
[10] = Total plasma clearance in Balb/C mouse at 5 mg/kg, iv by LC-MS/MS analysis; assay type: ADME, organism-based
[11] = Volume of distribution at steady state in Balb/C mouse at 5 mg/kg, iv by LC-MS/MS analysis; assay type: ADME, organism-based; settings: in vivo, read-out: Vdss
[12] = Protein binding in mouse plasma; assay type: ADME, cell-free; settings: read-out: PPB (converted)
[13] = Genotoxicity in Salmonella typhimurium by Ames test; assay type: toxicity; settings: salmonella enterica subsp. enterica serovar typhimurium
[14] = Selectivity ratio of ED50 for inhibition of 11beta-HSD1 in po dosed diet induced obese mouse to ED50 for inhibition of 11beta-HSD1 in po cynomolgus monkey; assay type: functional
Cytochrome P450 3A4 = Cytochrome P450 3A4 (Homo sapiens, UniProt P08684); assay: Inhibition of human CYP3A4; assay type: ADME
[15] = Protein binding in cynomolgus monkey plasma; assay type: ADME, cell-free, Macaca fascicularis; settings: read-out: PPB (converted)
Cytochrome P450 1A2 = target: T1, Cytochrome P450 1A2 (Homo sapiens, UniProt P05177); assay: Inhibition of human CYP1A2; assay type: ADME
T1 sequence (P05177 whole entry): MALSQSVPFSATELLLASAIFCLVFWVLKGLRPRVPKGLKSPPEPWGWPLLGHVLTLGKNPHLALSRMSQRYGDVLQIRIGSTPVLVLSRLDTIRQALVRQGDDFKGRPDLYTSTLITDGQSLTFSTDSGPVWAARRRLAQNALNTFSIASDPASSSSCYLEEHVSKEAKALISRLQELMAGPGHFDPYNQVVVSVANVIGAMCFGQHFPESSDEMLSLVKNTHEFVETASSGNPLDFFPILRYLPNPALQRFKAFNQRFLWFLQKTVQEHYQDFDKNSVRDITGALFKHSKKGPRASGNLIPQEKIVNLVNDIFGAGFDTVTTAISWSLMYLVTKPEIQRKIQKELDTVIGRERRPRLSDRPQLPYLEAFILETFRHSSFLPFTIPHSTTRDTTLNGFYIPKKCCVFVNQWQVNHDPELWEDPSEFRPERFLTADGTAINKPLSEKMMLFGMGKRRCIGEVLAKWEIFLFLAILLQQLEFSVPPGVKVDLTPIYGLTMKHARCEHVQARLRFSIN

Cytochrome P450 2C19 = Cytochrome P450 2C19 (Homo sapiens, UniProt P33261); assay: Inhibition of human CYP2C19; assay type: ADME
[16] = Oral bioavailability in Balb/C mouse at 10 mg/kg by LC-MS/MS analysis; assay type: ADME, organism-based; settings: in vivo
Method in brief: (§1)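 Given orally as a homogenized suspension, to mouse and to cynomolgus monkey.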

[17] = target: T2, Nuclear receptor subfamily 1 group I member 2 (Homo sapiens, UniProt O75469); assay: Activation of PXR (unknown origin); assay type: ADME
T2 sequence (O75469 whole entry): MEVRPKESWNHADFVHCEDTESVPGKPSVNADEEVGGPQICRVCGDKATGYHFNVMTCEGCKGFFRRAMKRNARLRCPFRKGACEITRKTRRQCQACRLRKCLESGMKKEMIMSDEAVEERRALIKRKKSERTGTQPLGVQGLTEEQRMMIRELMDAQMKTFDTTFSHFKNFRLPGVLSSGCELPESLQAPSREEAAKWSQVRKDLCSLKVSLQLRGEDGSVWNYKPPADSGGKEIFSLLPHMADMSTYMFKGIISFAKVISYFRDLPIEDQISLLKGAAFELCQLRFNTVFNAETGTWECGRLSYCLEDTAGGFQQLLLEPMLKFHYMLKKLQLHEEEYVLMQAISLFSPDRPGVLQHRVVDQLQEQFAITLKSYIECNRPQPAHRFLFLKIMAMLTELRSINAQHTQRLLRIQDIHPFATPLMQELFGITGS

[18] = Efflux ratio of permeability from basolateral to apical side over apical to basolateral side in human Caco2 cells at 3 uM; settings: caco-2, 3 µM
hERG (KCNH2) [19] = target: T3, hERG (KCNH2) (Homo sapiens, UniProt Q12809); assay: Inhibition of human ERG at 10 uM by whole-cell patch clamp method relative to control
hERG (KCNH2) [20] = target: T3, hERG (KCNH2); assay: Inhibition of human ERG at 30 uM by whole-cell patch clamp method relative to control
[21] = Ratio of drug level in liver to plasma in diet induced obese mouse administered via oral gavage; assay type: ADME; settings: liver and plasma
[22] = Stability in cynomolgus monkey microsomes assessed as parent compound remaining after 30 mins; assay type: ADME, Macaca fascicularis, Microsome; settings: read-out: Stability
Cynomolgus monkey = assay: In-vivo inhibition of 11beta-HSD1 in po cynomolgus monkey assessed as reduction in conversion of dehydrocorticosterone to corticosterone pretreated for 30 to 60 mins followed by dehydrocorticosterone addition and measured after 30 to 120 mins by enzyme immunosorbent assay; assay type: functional; settings: Macaca fascicularis
[23] = Stability in human microsomes assessed as parent compound remaining after 30 mins; assay type: ADME, Microsome; settings: read-out: Stability
[24] = Permeability of the compound by PAMPA; assay type: ADME; settings: read-out: permeability
[25] = Total plasma clearance in cynomolgus monkey at 1 mg/kg, iv by LC-MS/MS analysis; assay type: ADME, organism-based, Macaca fascicularis
[26] = Protein binding in human plasma; assay type: ADME, cell-free; settings: read-out: PPB (converted)
[27] = Oral bioavailability in cynomolgus monkey at 1.47 mg/kg by LC-MS/MS analysis; assay type: ADME, organism-based, Macaca fascicularis; settings: in vivo; method in brief: as §1
[28] = Toxicity in cynomolgus monkey assessed as emesis up to 100 mg/kg, po administered as single dose; assay type: organism-based, Macaca fascicularis; settings: in vivo
Mus musculus [29] = assay: Ex vivo inhibition of 11beta-HSD1 in diet induced obese mouse adipose tissue assessed as reduction in conversion of dehydrocorticosterone to corticosterone administered via oral gavage pretreated for 3 hrs followed by dehydrocorticosterone addition by LC-MS analysis; assay type: functional
[30] = Stability in mouse microsomes assessed as parent compound remaining after 30 mins; assay type: ADME, Microsome; settings: read-out: Stability
Cytochrome P450 2C9 = Cytochrome P450 2C9 (Homo sapiens, UniProt P11712); assay: Inhibition of human CYP2C9; assay type: ADME
[31] = Stability in rat microsomes assessed as parent compound remaining after 30 mins; assay type: ADME, Microsome; settings: read-out: Stability
[32] = Aqueous solubility of the compound at pH 6.5 using crystalline sample; assay type: physicochemical
[33] = Stability of the compound in hydrolytic solution; assay type: physicochemical
[34] = Aqueous solubility of the compound at pH 1 using crystalline sample; assay type: physicochemical
[35] = Stability of the compound at 50 degC measured after 12 weeks using crystalline solid sample; assay type: physicochemical; settings: 2016 h
[36] = Stability of the compound in aqueous buffer at pH 1.1 to pH 7.4 at 40 degC measured after 1 week; assay type: physicochemical; settings: pH 1.1, 168 h
[37] = Stability of the compound in solid state; assay type: physicochemical
[38] = Stability of the compound under high intensity light/UV light measured after 12 weeks using crystalline solid sample; assay type: physicochemical; settings: 2016 h
[39] = Stability of the compound in oxidative solution; assay type: physicochemical

Chain of 11-beta-hydroxysteroid dehydrogenase 1 (Mus musculus, UniProt P50172) (P50172 whole entry): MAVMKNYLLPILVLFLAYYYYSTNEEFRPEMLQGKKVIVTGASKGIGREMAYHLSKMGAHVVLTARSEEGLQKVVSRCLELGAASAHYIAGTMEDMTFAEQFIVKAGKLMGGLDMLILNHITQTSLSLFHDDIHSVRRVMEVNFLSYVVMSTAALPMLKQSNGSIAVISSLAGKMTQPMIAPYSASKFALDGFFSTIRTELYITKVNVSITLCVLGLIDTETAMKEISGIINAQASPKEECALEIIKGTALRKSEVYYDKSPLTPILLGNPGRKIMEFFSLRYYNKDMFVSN
T3 sequence (Q12809 whole entry): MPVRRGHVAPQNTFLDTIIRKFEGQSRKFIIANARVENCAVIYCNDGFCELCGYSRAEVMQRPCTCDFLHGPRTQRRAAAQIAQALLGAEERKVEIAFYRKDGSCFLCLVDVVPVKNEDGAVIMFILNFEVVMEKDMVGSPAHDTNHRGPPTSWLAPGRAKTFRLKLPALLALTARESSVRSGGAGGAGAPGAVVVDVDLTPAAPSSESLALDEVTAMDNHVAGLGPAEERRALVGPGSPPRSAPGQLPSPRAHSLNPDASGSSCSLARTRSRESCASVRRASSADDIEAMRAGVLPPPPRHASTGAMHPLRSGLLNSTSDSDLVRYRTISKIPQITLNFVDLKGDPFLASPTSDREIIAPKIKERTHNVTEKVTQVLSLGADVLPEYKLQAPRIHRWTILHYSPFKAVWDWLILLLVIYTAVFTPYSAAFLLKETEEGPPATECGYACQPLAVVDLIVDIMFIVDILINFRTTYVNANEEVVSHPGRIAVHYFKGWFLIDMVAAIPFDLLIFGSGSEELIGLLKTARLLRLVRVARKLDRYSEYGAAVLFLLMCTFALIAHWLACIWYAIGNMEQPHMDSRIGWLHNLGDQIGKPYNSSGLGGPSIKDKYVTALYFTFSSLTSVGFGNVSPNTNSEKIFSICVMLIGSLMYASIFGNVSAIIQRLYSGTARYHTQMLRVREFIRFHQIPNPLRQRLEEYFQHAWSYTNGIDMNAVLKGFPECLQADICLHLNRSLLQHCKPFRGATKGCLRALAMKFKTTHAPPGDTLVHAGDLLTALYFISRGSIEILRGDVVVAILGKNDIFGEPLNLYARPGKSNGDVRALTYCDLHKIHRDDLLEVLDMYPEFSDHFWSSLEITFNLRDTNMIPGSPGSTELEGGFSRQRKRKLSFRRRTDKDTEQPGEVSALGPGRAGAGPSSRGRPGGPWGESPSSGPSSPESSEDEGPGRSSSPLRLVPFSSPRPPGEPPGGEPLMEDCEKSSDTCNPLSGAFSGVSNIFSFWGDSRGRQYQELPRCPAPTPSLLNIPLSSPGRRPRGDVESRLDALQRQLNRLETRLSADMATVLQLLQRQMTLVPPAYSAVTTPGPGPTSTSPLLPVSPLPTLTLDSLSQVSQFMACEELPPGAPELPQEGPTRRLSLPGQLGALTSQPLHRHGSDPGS
Chain of Cytochrome P450 3A4 (P08684 whole entry): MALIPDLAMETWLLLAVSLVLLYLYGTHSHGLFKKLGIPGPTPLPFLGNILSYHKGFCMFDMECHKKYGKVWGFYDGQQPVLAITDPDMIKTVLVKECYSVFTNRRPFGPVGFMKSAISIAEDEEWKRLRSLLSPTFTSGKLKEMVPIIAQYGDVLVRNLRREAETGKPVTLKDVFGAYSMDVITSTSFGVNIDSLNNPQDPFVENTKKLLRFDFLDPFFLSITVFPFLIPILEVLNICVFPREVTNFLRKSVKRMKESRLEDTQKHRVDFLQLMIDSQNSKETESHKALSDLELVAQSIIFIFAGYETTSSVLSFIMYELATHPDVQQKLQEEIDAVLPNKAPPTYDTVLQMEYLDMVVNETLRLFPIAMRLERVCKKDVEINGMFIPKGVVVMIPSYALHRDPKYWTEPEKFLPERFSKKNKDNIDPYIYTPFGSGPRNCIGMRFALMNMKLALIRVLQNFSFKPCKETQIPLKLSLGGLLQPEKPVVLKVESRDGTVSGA
Chain of Cytochrome P450 2D6 (P10635 whole entry): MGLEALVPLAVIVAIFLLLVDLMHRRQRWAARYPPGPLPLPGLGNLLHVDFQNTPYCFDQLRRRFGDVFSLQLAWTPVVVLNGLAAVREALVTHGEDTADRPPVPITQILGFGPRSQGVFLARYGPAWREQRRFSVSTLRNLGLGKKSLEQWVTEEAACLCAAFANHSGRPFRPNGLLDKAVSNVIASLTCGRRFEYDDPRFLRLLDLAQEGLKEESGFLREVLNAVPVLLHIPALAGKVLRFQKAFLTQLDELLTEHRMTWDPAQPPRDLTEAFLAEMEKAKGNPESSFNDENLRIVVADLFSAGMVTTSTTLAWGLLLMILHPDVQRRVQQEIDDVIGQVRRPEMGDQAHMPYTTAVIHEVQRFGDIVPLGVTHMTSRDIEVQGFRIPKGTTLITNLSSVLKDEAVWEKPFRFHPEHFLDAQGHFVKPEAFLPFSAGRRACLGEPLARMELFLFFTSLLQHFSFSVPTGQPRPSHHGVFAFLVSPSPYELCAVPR
Chain of Cytochrome P450 2C9 (P11712 whole entry): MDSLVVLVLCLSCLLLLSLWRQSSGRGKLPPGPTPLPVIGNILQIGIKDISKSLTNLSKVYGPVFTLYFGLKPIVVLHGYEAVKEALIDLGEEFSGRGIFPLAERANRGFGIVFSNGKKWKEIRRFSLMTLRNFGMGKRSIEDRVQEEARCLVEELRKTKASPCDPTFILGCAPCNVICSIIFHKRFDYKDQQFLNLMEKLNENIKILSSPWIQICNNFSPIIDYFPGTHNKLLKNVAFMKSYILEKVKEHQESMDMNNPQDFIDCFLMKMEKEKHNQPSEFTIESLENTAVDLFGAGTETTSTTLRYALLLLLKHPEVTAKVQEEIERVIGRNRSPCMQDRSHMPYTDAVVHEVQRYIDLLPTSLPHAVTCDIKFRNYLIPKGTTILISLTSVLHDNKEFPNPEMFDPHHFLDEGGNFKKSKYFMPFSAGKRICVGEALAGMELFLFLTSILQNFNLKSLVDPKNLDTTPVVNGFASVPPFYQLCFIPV
Chain of Cytochrome P450 2C19 (P33261 whole entry): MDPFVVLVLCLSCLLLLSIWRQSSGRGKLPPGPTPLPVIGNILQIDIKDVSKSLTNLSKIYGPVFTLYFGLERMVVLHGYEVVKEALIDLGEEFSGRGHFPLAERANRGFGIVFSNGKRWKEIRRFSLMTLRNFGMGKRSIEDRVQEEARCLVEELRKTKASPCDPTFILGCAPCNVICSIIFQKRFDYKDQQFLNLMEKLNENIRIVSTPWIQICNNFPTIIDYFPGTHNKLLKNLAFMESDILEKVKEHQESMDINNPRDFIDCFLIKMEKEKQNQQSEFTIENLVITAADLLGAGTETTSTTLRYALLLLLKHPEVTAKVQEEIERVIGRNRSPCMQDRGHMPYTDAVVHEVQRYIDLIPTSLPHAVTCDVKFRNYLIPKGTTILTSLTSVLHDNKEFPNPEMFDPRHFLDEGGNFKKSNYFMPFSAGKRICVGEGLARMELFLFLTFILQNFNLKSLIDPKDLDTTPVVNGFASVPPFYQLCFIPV
Chain of 11-beta-hydroxysteroid dehydrogenase 1 (Homo sapiens, UniProt P28845) (P28845 whole entry): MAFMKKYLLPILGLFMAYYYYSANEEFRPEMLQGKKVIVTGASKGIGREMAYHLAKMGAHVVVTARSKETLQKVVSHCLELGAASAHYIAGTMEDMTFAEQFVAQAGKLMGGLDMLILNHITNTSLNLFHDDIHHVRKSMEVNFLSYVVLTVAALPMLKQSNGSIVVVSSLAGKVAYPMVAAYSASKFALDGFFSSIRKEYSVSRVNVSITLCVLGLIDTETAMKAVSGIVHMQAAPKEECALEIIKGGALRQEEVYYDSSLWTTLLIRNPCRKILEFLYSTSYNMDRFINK

Kp [1]: 2.5
Vd [4]: 2.3 L/kg
IC50 (Cytochrome P450 2D6): > 30000 nM
IC50 [7]: 600 nM
Ki [7]: 380 nM
Ki [9]: 0.9 nM
clearance [10]: 2.3 mL/min/kg
Vd [11]: 1.2 L/kg
fraction unbound [12]: 0.13
IC50 (Cytochrome P450 3A4): > 30000 nM
fraction unbound [15]: 0.16
IC50 (Cytochrome P450 1A2): > 30000 nM
IC50 (Cytochrome P450 2C19): > 30000 nM
bioavailability [16]: 44%
EC50 [17]: > 50000 nM
Ratio [18]: < 2
Kp [21]: 3.5
remaining at 0.5 h [22]: 96 to 100%
remaining at 0.5 h [23]: 96 to 100%
Papp [24]: > 50 ×10⁻⁶ cm/s
clearance [25]: 1.2 mL/min/kg
fraction unbound [26]: 0.15
bioavailability [27]: 100%
remaining at 0.5 h [30]: 96 to 100%
IC50 (Cytochrome P450 2C9): > 30000 nM
remaining at 0.5 h [31]: 96 to 100%
Structure (SMILES): CC(C)(O)c1cccn2c(C3(c4ccc(Cl)cc4)CC3)nnc12 [BMS-823778 FREE BASE]
Activity [2]: Non-Toxic
Ratio ED50 (Mus musculus [3]): 6.5
Ki [5]: 7 nM
ED50 (Mus musculus [6]): 34 mg/kg
Activity [8]: Non-Toxic
Activity [13]: Non-Toxic
Ratio ED50 [14]: 57
inhibition at 10 µM (hERG (KCNH2) [19]): 19.8%
inhibition at 30 µM (hERG (KCNH2) [20]): 31.2%
ED50 (Cynomolgus monkey): 0.6 mg/kg
Activity [28]: Toxic
ED50 (Mus musculus [29]): 5.2 mg/kg

solubility thermodynamic [32]: 0.5 mg/mL
Stability [33]: Stable
solubility thermodynamic [34]: 220 mg/mL
Stability [35]: Stable
Stability [36]: Stable
Stability [37]: Stable
Stability [38]: Stable
Stability [39]: Stable
Structure (SMILES): CC(C)(O)c1cccn2c(C3(c4ccc(Cl)cc4)CC3)nnc12.Cl [BMS-823778]
